This passage reports cytotoxicity results from ChEMBL document CHEMBL4513216, “Probing the Open Global Health Chemical Diversity Library for Multistage-Active Starting Points for Next-Generation Antimalarials” (ACS Infect Dis, 2020).

The nature of this data set: Toxicity liver stage against HepG2, at 10uM. In kind it is cell-based. Also noted: test concentration 10 uM, cell line HepG2-A16-CD81EGFP. As to conditions: human, HepG2-A16-CD81EGFP cells; read-out: INHIBITION
The method in brief: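 Uninfected HepG2-A16-CD81EGFP cells, 3 × 10^3 per well, 1536-well, plated on prespotted compound at 10 μM final, parasite-free screening media added to match infected plates; puromycin 10 μM positive, DMSO 0.5% negative; run in parallel with 48 h PbLuc assay at 37 °C, 5% CO2; viability by CellTiter-Glo luminescence, normalized to controls.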
Turning to `Cc1ccccc1CNC(C)c1ccc(OCC(=O)NC2CC2)cc1` (configuration not stated), the cytotoxicity at 10 µM was -6.97%. The figure for `COc1ccc(OC)c(C(=O)N2CCC(Nc3cccnc3)CC2)c1` is -138%; for `COc1ccc2c(c1)c(C(=O)Nc1nnn[nH]1)cn2C` it is -1.33%. Turning to `Cc1cn2c(=O)c(-c3ccnc(N[C@@H]4CCOC4)n3)cnc2s1`, the cytotoxicity at 10 µM was -9.19%. To `CN(Cc1cccs1)c1nc2c(cnn2C(C)(C)C)c(=O)[nH]1` belongs 9.75%. Regarding `Cc1nc(C)n(CC2CN(CCCc3ccccc3)CCO2)n1` (configuration not stated), the cytotoxicity at 10 µM came to 2.89%. As for `CCn1c(C)cc(C(=O)NCc2cccc(NS(C)(=O)=O)c2)c1C`, the cytotoxicity at 10 µM is -2.6%.

Take `COCCNC(=O)c1ccc(NCc2c(C)noc2C)cc1Cl`: the cytotoxicity at 10 µM was 0.678%.

In the case of `CCN1CC2(CC1=O)CN(Cc1cnn(C)c1)CCN(C(=O)C(C)C)C2` (configuration not stated), the cytotoxicity at 10 µM is -15%.

On to `O=C(NCCCNc1cccnc1)c1ccc2nccn2c1`, for which the cytotoxicity at 10 µM was -42.4%.

Take `COCCN1CCN(CCCc2nnnn2-c2ccccc2)CC1`: the cytotoxicity at 10 µM is 5.04%.

`COCCN(Cc1ccoc1)S(=O)(=O)c1ccc(F)c(Cl)c1`: the cytotoxicity at 10 µM was -7.93%. With `Cc1nccc(C(=O)NC(CN2CCCC2=O)c2ccccc2)n1` (configuration not stated), the cytotoxicity at 10 µM came out at 8.01%. Turning to `c1ccc(Cc2noc(CN3CCCCC3C3OCCO3)n2)cc1` (configuration not stated), the cytotoxicity at 10 µM is -2.62%. Consider `CN(C(=O)CNc1ccc(C#N)cc1)C1CCCCC1`, for which the cytotoxicity at 10 µM was 0.0479%. For `O=S1(=O)CCCN1Cc1coc(-c2ccc(C(F)(F)F)cc2)n1`, the cytotoxicity at 10 µM was -2.04%.

Turning to `CN1CCN(c2ccc(NC(=O)c3cccs3)c(C(F)(F)F)c2)CC1`, the cytotoxicity at 10 µM worked out at 3.94%. On to `O=C1CN(C(=O)C2CCCCC2)CC(O)CN1Cc1ccco1` (configuration not stated), for which the cytotoxicity at 10 µM is -2.67%. To `CS(=O)(=O)CC(=O)N1C[C@H]2CCC[C@@]2(COc2ccccn2)C1` belongs -99.2%. On to `Cc1nc(C2CCCN(C(=O)c3csc(C)n3)C2)no1` (configuration not stated), for which the cytotoxicity at 10 µM was determined as 7.04%.

With `CC(C)c1nc(S(=O)(=O)Nc2ccnn2C2CCCC2)c[nH]1`, the cytotoxicity at 10 µM is -3.36%. To `CN(Cc1cccnc1)CC1CC12CCN(c1nncs1)CC2` (configuration not stated) belongs 9.28%; to `Cn1c2c(ccc1=O)CC(Nc1ncc(F)cn1)CC2` (configuration not stated), -143%.

Consider `O=S1(=O)NC(c2ccnc(N3CCCC3)n2)=Nc2ccccc21`, for which the cytotoxicity at 10 µM worked out at 12.8%. To `CCOc1ccccc1-c1noc(CN2CCCC(O)C2)n1` (configuration not stated) belongs -3.85%; to `Cc1[nH]c2c(F)cccc2c1CC(=O)N1CCN(C2CCSCC2)CC1`, 4.82%; to `Cn1ccnc1CNc1ccc(F)c(N2CCCS2(=O)=O)c1`, -1.45%. Turning to `O=C(c1cccs1)N1CCCC2(COCCN(c3cccnc3)C2)C1` (configuration not stated), the cytotoxicity at 10 µM was -70.3%.

For the compound `O=C(O)c1nnn(-c2ccccc2)c1-c1ccncc1`, the cytotoxicity at 10 µM amounted to 2.33%. In the case of `Cc1noc(C)c1CN1CCc2ncnc(-c3ccncc3)c2CC1`, the cytotoxicity at 10 µM is -87%. As to `O=C(O)CCNC(=O)Cc1csc(-c2cccc(Cl)c2)n1`, the cytotoxicity at 10 µM was determined as 8.32%. The figure for `O=C1COc2ccc(S(=O)(=O)NCC3CCCO3)c3c2N1CCC3` (configuration not stated) is -4.2%; for `CC(C(=O)N1CCN(C)CC1)n1cc(Br)cn1` (configuration not stated) it is 3.6%; for `N#CC1(NC(=O)c2cc(Cl)ccc2OC(F)F)CCOCC1` it is 7.48%. As for `Cc1cnc(CN2CCCC(c3cc(C(N)=O)[nH]n3)C2)o1` (configuration not stated), the cytotoxicity at 10 µM was -9.14%. On to `Cc1nccn1CC1CCN(C(=O)c2cccs2)CC1`, for which the cytotoxicity at 10 µM is -14.2%. To `Cc1ccnc(N2Cc3cnn(Cc4ccc(F)cc4)c3C2)n1` belongs 3.59%; to `CS(=O)(=O)NC1CCc2c(ccc(=O)n2CC2CC2)C1` (configuration not stated), 4.84%.

With `O=c1[nH]c2cn(-c3cccc(F)c3)c(=O)n2n1Cc1ccc(Cl)cc1`, the cytotoxicity at 10 µM was 8.53%. Consider `CC(C(=O)Nc1ccccc1F)S(C)(=O)=O` (configuration not stated), for which the cytotoxicity at 10 µM was -5.27%.

As to `C/C(Cl)=C/CNC(=O)C1CCC2(CC1)CN(C)C(=O)c1ccccc1O2` (configuration not stated), the cytotoxicity at 10 µM turned out to be 4.52%. As for `Cc1c(C(=O)N2CC(=O)N(C)C2)nnn1-c1cccc2cccnc12`, the cytotoxicity at 10 µM stood at 5.64%. Take `Cc1noc(C2(C)CCCN(C(=O)c3cccnc3)C2)n1` (configuration not stated): the cytotoxicity at 10 µM was -13.4%. For the compound `CN1CCOC(CNCc2nc(-c3cccnc3)no2)C1` (configuration not stated), the cytotoxicity at 10 µM is -5.3%. For `O=C(NCCN1CCCCCC1)c1cccc(Cl)c1Cl`, the cytotoxicity at 10 µM turned out to be 5.8%. On to `O=C(NC[C@]1(O)CN(Cc2ncccc2F)C[C@H]1O)c1cc[nH]n1`, for which the cytotoxicity at 10 µM is -6.07%. On to `Cc1nc(C(C)Nc2nc3c(s2)c(C)nn3C)n[nH]1` (configuration not stated), for which the cytotoxicity at 10 µM is 10.2%. On to `CCNC(=O)[C@@H]1C[C@@H](NC(=O)c2cnc[nH]c2=O)CN1Cc1ccsc1`, for which the cytotoxicity at 10 µM was -6.94%. For `CO[C@@H]1CCC[C@@H](NC(=O)C(C)(C)c2cccc(F)c2)[C@H]1O`, the cytotoxicity at 10 µM was -1.09%. Consider `COc1ccccc1C(C)(C)NCc1ccc(C)o1`, for which the cytotoxicity at 10 µM was -0.121%. For `c1cc(CO[C@@H]2CC[C@H]3[C@H]2OCCN3CC2CCOCC2)ccn1`, the cytotoxicity at 10 µM came to 26.9%. Consider `CN(C)S(=O)(=O)N1CC[C@]2(O)CCN(CCCc3cccnc3)C[C@@H]2C1`, for which the cytotoxicity at 10 µM is -6.55%. Regarding `CN(C)c1ncc2c(n1)CCCC2NC(=O)C1CC1` (configuration not stated), the cytotoxicity at 10 µM was 4.07%. The figure for `CCc1cnc(N)nc1N1CCCC2(CCOCC2)C1` is -135%. Take `CCc1[nH]ncc1C(=O)N1CCCC(n2ccnc2C)C1` (configuration not stated): the cytotoxicity at 10 µM was -10.5%. The figure for `O=C(c1cc(-n2cccn2)ccn1)N1CCOc2ccc(F)cc21` is 1.26%. On to `Cc1ccc(S(=O)(=O)N2CC[C@@H](O)C2)c(F)c1`, for which the cytotoxicity at 10 µM is -10.2%. Take `Cc1ccc(C)c(OC2CCN(C(=O)NCC(=O)N3CCCC3)CC2)c1`: the cytotoxicity at 10 µM is -5.75%. As to `CC1=CC[C@@H]2CN(C(=O)c3ccc(-c4nnn(C)n4)cc3)C[C@@H]2C1`, the cytotoxicity at 10 µM was 7.16%. With `CN(Cc1ccc(C(N)=O)cc1)c1ccc(C(F)(F)F)cn1`, the cytotoxicity at 10 µM was found to be 7.98%. Turning to `CCN(Cc1ccncc1)C1CCCN(Cc2ccc(F)cc2OC)C1` (configuration not stated), the cytotoxicity at 10 µM was -3.73%. The figure for `Cn1cncc1CN1CCC(O)(Cn2nc(-c3cccs3)oc2=O)CC1` is -5.46%; for `CCOc1ccc(NC(=O)Cc2cc(C)[nH]n2)cc1CO` it is 0.335%; for `COc1ccc(CN2CCn3cc(CNC(=O)CC4CC4)nc3C2)cc1` it is -82.6%. Consider `CC(C)NC(=O)NCCn1cnc(C2CCCC2)cc1=O`, for which the cytotoxicity at 10 µM is -0.373%.

Consider `Cc1cc(S(=O)(=O)N2CCCN3CCCC3C2)ccc1F` (configuration not stated), for which the cytotoxicity at 10 µM came to 17%. In the case of `Cc1csc(Nc2cc(C3CCCCN3C)nc(C)n2)n1` (configuration not stated), the cytotoxicity at 10 µM is 4.73%. For `Cc1cc(F)c(S(=O)(=O)NCCCN2CCC(O)CC2)cc1F`, the cytotoxicity at 10 µM is -25.9%. In the case of `O=C(NCc1ccco1)[C@H]1CC[C@@H]2[C@@H](CCN2c2ncc(F)cn2)O1`, the cytotoxicity at 10 µM was -78.4%. For the compound `CCNc1nc(-c2cccnc2)c(-c2ccnc(N3CCCC3)n2)s1`, the cytotoxicity at 10 µM was -5.14%. The figure for `CN(C)c1ncccc1CNC(=O)NCc1ccc(Cl)s1` is 9.21%. `Cc1ccc(CNC(C)(C)c2noc(C(C)(C)C)n2)o1`: the cytotoxicity at 10 µM is -9.02%. Regarding `O=C1CCC(C(=O)NCc2nncn2-c2ccccc2)CN1` (configuration not stated), the cytotoxicity at 10 µM is -12.7%. For `CCn1nccc1CNC(=O)Cn1cc2c(n1)c(C)nn2C(C)C`, the cytotoxicity at 10 µM was -4.7%. With `Cc1cc(C)cc(C(=O)Nc2ccc(CC3CC(=O)NC3=O)cc2)c1` (configuration not stated), the cytotoxicity at 10 µM was -3%. To `O=c1ccc(S(=O)(=O)N2CCCC2)cn1CC1CCCCO1` (configuration not stated) belongs -0.983%; to `CC(Cc1ccccn1)N(C)Cc1ccc2c(c1)CCO2` (configuration not stated), -0.0105%; to `CCn1nc(C)c(CN2CCNCC2)c1C`, 6.4%. In the case of `NC(=O)c1csc(N2CCN(Cc3cccc4nsnc34)CC2)n1`, the cytotoxicity at 10 µM worked out at 0.5%. For the compound `Cc1ccccc1S(=O)(=O)N1CCCCC1c1ccn[nH]1` (configuration not stated), the cytotoxicity at 10 µM was determined as 12.1%. To `Cn1cnc(S(=O)(=O)N2CCOCC2)c1Cl` belongs 5.9%. The figure for `CCNc1cc2c(nn1)CCN(C(=O)c1ccoc1)C2` is -6.9%. `Cn1ncc(C(=O)N2CCOCC2)c1Cl`: the cytotoxicity at 10 µM was 8.93%. On to `CC(C)N(C)C(=O)c1ccc(CNc2ncc(C#N)cc2Cl)cc1`, for which the cytotoxicity at 10 µM is 15.9%.

As for `COCCN1CCN(Cc2cnc(C(C)C)nc2)CC1`, the cytotoxicity at 10 µM is 10.6%. With `CCC1=N[C@@]2(CC[C@@H]3CN(S(=O)(=O)N(C)C)C[C@@H]32)C(=O)N1CC(C)C`, the cytotoxicity at 10 µM amounted to 10.3%. Turning to `CC(=O)N1CC2C[C@]2(NC(=O)c2ccco2)C1` (some centres not stated), the cytotoxicity at 10 µM was -2.36%. As to `Cn1cc(C2COC3(CCN(C(=O)c4cccc(O)c4)CC3)C2)cn1` (configuration not stated), the cytotoxicity at 10 µM is -73.3%.

As to `CC(=O)N1CCN(Cc2ccc(F)c(C(F)(F)F)c2)CC(O)C1` (configuration not stated), the cytotoxicity at 10 µM is -6.87%. As to `CSc1ccc(-c2nc(CN3CCC(NC(C)=O)C3)c(C)o2)cc1` (configuration not stated), the cytotoxicity at 10 µM was 1.24%. `Cc1n[nH]c(C(=O)NCc2ccnc(OCC(F)(F)F)c2)c1Br`: the cytotoxicity at 10 µM was determined as 5.67%. Regarding `Cc1cc(CN(C)C(=O)NCc2ccccn2)no1`, the cytotoxicity at 10 µM was 1.62%. With `Cc1nc(C)n(CC2CCCCN2CCOc2cccc(C#N)c2)n1` (configuration not stated), the cytotoxicity at 10 µM was -10%. As for `Cc1nc(N2CCCC2)ncc1-c1cc(O)nc(NCC2CCCO2)n1` (configuration not stated), the cytotoxicity at 10 µM came to 0.723%. As for `N#Cc1ccc(CN2CCc3sccc3C2)c(F)c1`, the cytotoxicity at 10 µM was -5.13%.

With `CN(Cc1nnc2ccccn12)C(=O)CCC1CCCC1`, the cytotoxicity at 10 µM was -2.94%.

As to `NC(=O)c1cccc(CC2CCN(C(=O)CCc3cccc(F)c3)C2)c1` (configuration not stated), the cytotoxicity at 10 µM is -3.75%.
